Data published in ChEMBL document CHEMBL1150063, “Synergistic effect of flavones and flavonols against herpes simplex virus type 1 in cell culture. Comparison with the antiviral activity of propolis” (J Nat Prod, 1992).
≈ marks a conversion by molar mass, not a printed value.

How the values were obtained:
Human alphaherpesvirus 1 [1] = assay: Antiviral activity against HSV1 in african green monkey Vero cells assessed as log reduction of virus titer at 10.8 ug/ml; type: functional
Procedure, shortened: (§1)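 Vero (ATCC CCL81) monolayers, confluent and 1 day old, in microtiter plates. Compound was diluted from DMSO stock into MEM and added just before infection with HSV-1 strain H 29 S at 100 TCID50/well. Each drug was tested in sextuplicate at 37° for 72 h. Wells were freeze-thawed 3 times, pooled and clarified, then titrated by limit dilution (CPE, TCID50/ml). Activity is the log10 titer reduction versus untreated controls.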

Human alphaherpesvirus 1 [2] = assay: Antiviral activity against HSV1 in african green monkey Vero cells assessed as log reduction of virus titer at 40.6 ug/ml; type: functional; procedure, shortened: as §1
Human alphaherpesvirus 1 [3] = assay: Antiviral activity against HSV1 in african green monkey Vero cells assessed as log reduction of virus titer at 30.5 ug/ml; type: functional; procedure, shortened: as §1
Human alphaherpesvirus 1 [4] = assay: Antiviral activity against HSV1 in african green monkey Vero cells assessed as log reduction of virus titer at 5.4 ug/ml; type: functional; procedure, shortened: as §1
[5] = Cytotoxicity against african green monkey Vero cells; type: cell-based; conditions: chlorocebus sabaeus
Procedure, shortened: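 Uninfected Vero monolayers (ATCC CCL81; MEM with 10% newborn calf serum) in 25 cm2 flasks, 2.10^6 cells, four flasks per dilution, exposed to 0.05–5 mM in maintenance medium, diluted from DMSO stocks with MEM. After 96 h, morphology checked by microscopy; cells trypsinized and counted by trypan blue exclusion against untreated cultures. CC50 = concentration halving cell number.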

Human alphaherpesvirus 1 [6] = assay: Antiviral activity against HSV1 in african green monkey Vero cells assessed as log reduction of virus titer at 20.3 ug/ml; type: functional; procedure, shortened: as §1
Human alphaherpesvirus 1 [7] = assay: Antiviral activity against HSV1 in african green monkey Vero cells assessed as log reduction of virus titer at 15 ug/ml; type: functional; procedure, shortened: as §1
Human alphaherpesvirus 1 [8] = assay: Antiviral activity against HSV1 in african green monkey Vero cells assessed as log reduction of virus titer at 11.4 ug/ml; type: functional; procedure, shortened: as §1
Human alphaherpesvirus 1 [9] = assay: Antiviral activity against HSV1 in african green monkey Vero cells assessed as log reduction of virus titer at 10 ug/ml; type: functional; procedure, shortened: as §1
Human alphaherpesvirus 1 [10] = assay: Antiviral activity against HSV1 in african green monkey Vero cells assessed as log reduction of virus titer at 5.7 ug/ml; type: functional; procedure, shortened: as §1
Human alphaherpesvirus 1 [11] = assay: Antiviral activity against HSV1 in african green monkey Vero cells assessed as log reduction of virus titer at 5 ug/ml; type: functional; procedure, shortened: as §1
Human alphaherpesvirus 1 [12] = assay: Antiviral activity against HSV1 in african green monkey Vero cells assessed as log reduction of virus titer at 10.1 ug/ml; type: functional; procedure, shortened: as §1
Human alphaherpesvirus 1 [13] = assay: Antiviral activity against HSV1 in african green monkey Vero cells assessed as log reduction of virus titer at 60.4 ug/ml; type: functional; procedure, shortened: as §1
Human alphaherpesvirus 1 [14] = assay: Antiviral activity against HSV1 in african green monkey Vero cells assessed as log reduction of virus titer at 48.3 ug/ml; type: functional; procedure, shortened: as §1
Human alphaherpesvirus 1 [15] = assay: Antiviral activity against HSV1 in african green monkey Vero cells assessed as log reduction of virus titer at 72.5 ug/ml; type: functional; procedure, shortened: as §1
Human alphaherpesvirus 1 [16] = assay: Antiviral activity against HSV1 in african green monkey Vero cells assessed as log reduction of virus titer at 21.6 ug/ml; type: functional; procedure, shortened: as §1
Human alphaherpesvirus 1 [17] = assay: Antiviral activity against HSV1 in african green monkey Vero cells assessed as log reduction of virus titer at 32.4 ug/ml; type: functional; procedure, shortened: as §1
Human alphaherpesvirus 1 [18] = assay: Antiviral activity against HSV1 in african green monkey Vero cells assessed as log reduction of virus titer at 2.8 ug/ml; type: functional; procedure, shortened: as §1
Human alphaherpesvirus 1 [19] = assay: Antiviral activity against HSV1 in african green monkey Vero cells assessed as log reduction of virus titer at 1.4 ug/ml; type: functional; procedure, shortened: as §1
Human alphaherpesvirus 1 [20] = assay: Antiviral activity against HSV1 in african green monkey Vero cells assessed as log reduction of virus titer at 22.9 ug/ml; type: functional; procedure, shortened: as §1
Human alphaherpesvirus 1 [21] = assay: Antiviral activity against HSV1 in african green monkey Vero cells assessed as log reduction of virus titer at 45.7 ug/ml; type: functional; procedure, shortened: as §1
Human alphaherpesvirus 1 [22] = assay: Antiviral activity against HSV1 in african green monkey Vero cells assessed as log reduction of virus titer at 24.1 ug/ml; type: functional; procedure, shortened: as §1
Human alphaherpesvirus 1 [23] = assay: Antiviral activity against HSV1 in african green monkey Vero cells assessed as log reduction of virus titer at 36.2 ug/ml; type: functional; procedure, shortened: as §1
Human alphaherpesvirus 1 [24] = assay: Antiviral activity against HSV1 in african green monkey Vero cells assessed as log reduction of virus titer at 12 ug/ml; type: functional; procedure, shortened: as §1
Human alphaherpesvirus 1 [25] = assay: Antiviral activity against HSV1 in african green monkey Vero cells assessed as log reduction of virus titer at 34.3 ug/ml; type: functional; procedure, shortened: as §1

**Q.** Which Activity (Human alphaherpesvirus 1 [1]) does the source give for `O=c1cc(-c2ccccc2)oc2cc(O)cc(O)c12` [CHRYSIN] here?
**A.** The Activity was 0.5.

**Q.** And the Activity (Human alphaherpesvirus 1 [2])?
**A.** Its Activity is 1.1.

**Q.** And the Activity (Human alphaherpesvirus 1 [3])?
**A.** Its Activity is 0.8.

**Q.** And the Activity (Human alphaherpesvirus 1 [4])?
**A.** Its Activity is 0.25.

**Q.** And the CC50 [5]?
**A.** Its CC50 is 76.2 µg/mL (≈ 300 µM).

**Q.** And the Activity (Human alphaherpesvirus 1 [6])?
**A.** The Activity was 0.5.

**Q.** With `O=c1cc(-c2ccc(O)c(O)c2)oc2cc(O)cc(O)c12` [LUTEOLIN] as the compound, how does the Activity (Human alphaherpesvirus 1 [7]) read?
**A.** Its Activity is 1.5.

**Q.** What about the Activity (Human alphaherpesvirus 1 [8]) of the same compound?
**A.** The Activity was 2.2.

**Q.** What about the Activity (Human alphaherpesvirus 1 [9]) of the same compound?
**A.** The Activity was 1.

**Q.** What about the CC50 [5] of the same compound?
**A.** Its CC50 is 22.9 µg/mL (≈ 80 µM).

**Q.** What about the Activity (Human alphaherpesvirus 1 [10]) of the same compound?
**A.** Its Activity is 0.9.

**Q.** Which Activity (Human alphaherpesvirus 1 [11]) does the source give for `O=c1c(O)c(-c2ccc(O)c(O)c2)oc2cc(O)cc(O)c12` [QUERCETIN] here?
**A.** The Activity was 0.

**Q.** And the Activity (Human alphaherpesvirus 1 [12])?
**A.** Its Activity is 0.3.

**Q.** What about the Activity (Human alphaherpesvirus 1 [13]) of the same compound?
**A.** The Activity was 2.

**Q.** And the Activity (Human alphaherpesvirus 1 [14])?
**A.** Its Activity is 1.4.

**Q.** And the CC50 [5]?
**A.** The CC50 was 151 µg/mL (≈ 500 µM).

**Q.** What about the Activity (Human alphaherpesvirus 1 [15]) of the same compound?
**A.** Its Activity is 2.3.

**Q.** What does the source list for `O=c1c(O)c(-c2ccccc2)oc2cc(O)cc(O)c12` [GALANGIN]?
**A.** Activity (Human alphaherpesvirus 1 [16]): 3.5; Activity (Human alphaherpesvirus 1 [1]): 2.3; CC50 [5]: 43.2 µg/mL (≈ 160 µM)

**Q.** With `O=c1cc(-c2ccc(O)cc2)oc2cc(O)cc(O)c12` [APIGENIN] as the compound, how does the Activity (Human alphaherpesvirus 1 [16]) read?
**A.** Its Activity is 1.

**Q.** What about the Activity (Human alphaherpesvirus 1 [17]) of the same compound?
**A.** The Activity was 1.5.

**Q.** What about the Activity (Human alphaherpesvirus 1 [18]) of the same compound?
**A.** The Activity was 0.4.

**Q.** And the CC50 [5]?
**A.** The CC50 was 54 µg/mL (≈ 200 µM).

**Q.** What about the Activity (Human alphaherpesvirus 1 [19]) of the same compound?
**A.** Its Activity is 0.25.

**Q.** Which Activity (Human alphaherpesvirus 1 [20]) does the source give for `O=c1c(O)c(-c2ccc(O)cc2)oc2cc(O)cc(O)c12` [KAEMPFEROL] here?
**A.** The Activity was 1.5.

**Q.** What about the Activity (Human alphaherpesvirus 1 [21]) of the same compound?
**A.** The Activity was 3.5.

**Q.** And the Activity (Human alphaherpesvirus 1 [22])?
**A.** Its Activity is 0.75.

**Q.** What about the CC50 [5] of the same compound?
**A.** Its CC50 is 91.5 µg/mL (≈ 320 µM).

**Q.** What about the Activity (Human alphaherpesvirus 1 [23]) of the same compound?
**A.** The Activity was 1.25.

**Q.** And the Activity (Human alphaherpesvirus 1 [24])?
**A.** The Activity was 0.1.

**Q.** What about the Activity (Human alphaherpesvirus 1 [25]) of the same compound?
**A.** The Activity was 3.1.
